Experimental data published in ChEMBL document CHEMBL1156002, “Synthesis, Raman, FT-IR, NMR spectroscopic characterization, antimicrobial activity, cytotoxicity and DNA binding of new mixed aza-oxo-thia macrocyclic compounds” (2009).

What was measured:
Micrococcus luteus [1] = test: Antibacterial activity against Micrococcus luteus La 2971 at 30 ug after 24 hrs by agar disk diffusion assay; assay type: functional; conditions: La 2971, 24 h, read-out: IZ
Method in brief: (§1)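 Disk diffusion with sterile 6 mm discs loaded with DMSO solutions of the test agents and placed on inoculated agar. Bacteria were pre-grown in Nutrient Broth at 30 °C for 24 h, and plates were incubated at 35 °C for 24 h. Each plate carried a reference antibiotic disc matched to the organism, and a DMSO-only solvent control was run.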

Pseudomonas aeruginosa [2] = test: Antibacterial activity against Pseudomonas aeruginosa ATCC 27853 at 30 ug after 24 hrs by agar disk diffusion assay; assay type: functional; conditions: ATCC 27853, 24 h, read-out: IZ; method in brief: as §1
Listeria monocytogenes [3] = test: Antibacterial activity against Listeria monocytogenes ATCC 15313 at 30 ug after 24 hrs by agar disk diffusion assay; assay type: functional; conditions: ATCC 15313, 24 h, read-out: IZ; method in brief: as §1
Escherichia coli [4] = test: Antibacterial activity against Escherichia coli ATCC 11230 at 30 ug after 24 hrs by agar disk diffusion assay; assay type: functional; conditions: ATCC 11230, 24 h, read-out: IZ
Method in brief: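 Bacteria pre-grown in Nutrient Broth at 30 °C for 24 h. Sterile 6 mm discs loaded with compound solutions freshly made in DMSO were placed on inoculated agar and incubated at 35 °C for 24 h. The medium was supplemented with DMSO as a solvent control, and an appropriate reference antibiotic disc was added to each plate.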

Klebsiella pneumoniae [5] = test: Antibacterial activity against Klebsiella pneumoniae UC57 at 30 ug after 24 hrs by agar disk diffusion assay; assay type: functional; conditions: UC57, 24 h, read-out: IZ; method in brief: as §1
[6] = system: Mycolicibacterium smegmatis; test: Antibacterial activity against Mycobacterium smegmatis CCM 2067 at 30 ug after 24 hrs by agar disk diffusion assay; assay type: functional; conditions: CCM 2067, 24 h, read-out: IZ; method in brief: as §1
Staphylococcus aureus [7] = test: Antibacterial activity against Staphylococcus aureus ATCC 6538 at 30 ug after 24 hrs by agar disk diffusion assay; assay type: functional; conditions: ATCC 6538, 24 h, read-out: IZ
Method in brief: (§2)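 Sterile 6 mm paper discs were loaded with ligand solution freshly prepared in DMSO and placed on inoculated agar. The inoculum came from broth cultures: bacteria in Nutrient Broth at 30 °C for 24 h, yeasts in Malt Extract Broth for 48 h. Plates were incubated at 35 °C for 24 h (bacteria) or 25 °C for 72 h (yeasts). A DMSO solvent control and a reference antibiotic disc were included on each plate.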

Bacillus cereus [8] = test: Antibacterial activity against Bacillus cereus ATCC 7064 at 30 ug after 24 hrs by agar disk diffusion assay; assay type: functional; conditions: ATCC 7064, 24 h, read-out: IZ; method in brief: as §1
Proteus vulgaris [9] = test: Antibacterial activity against Proteus vulgaris ATCC 8427 at 30 ug after 24 hrs by agar disk diffusion assay; assay type: functional; conditions: ATCC 8427, 24 h, read-out: IZ; method in brief: as §1
[10] = system: Hanseniaspora guilliermondii; test: Antifungal activity against Hanseniaspora guilliermondii DSM 3432 after 24 hrs by broth micro dilution method; assay type: functional
Method in brief: (§3)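 Broth microdilution was run in cation-adjusted Mueller Hinton Broth. Compounds were dissolved in DMSO at 2 mg mL^-1 and serially diluted two-fold. Yeast precultures were grown in Malt Extract Broth for 48 h. The final inoculum was about 10⁶ cfu mL^-1, and plates were incubated at 37 °C for 24 h. The MIC was read from this series.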

Rhodotorula mucilaginosa [11] = test: Antifungal activity against Rhodotorula rubra DSM 70403 after 24 hrs by broth micro dilution method; assay type: functional; method in brief: as §3
Kluyveromyces marxianus [12] = test: Antifungal activity against Kluyveromyces fragilis NRRL 2415 at 100 ug after 72 hrs by agar disk diffusion assay; assay type: functional, organism-based
Method in brief: (§4)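 Yeasts were pre-grown in Malt Extract Broth for 48 h. Sterile 6 mm discs loaded with compound solutions freshly made in DMSO were placed on inoculated agar and incubated at 25 °C for 72 h. The medium was supplemented with DMSO as a solvent control, and an appropriate reference antifungal disc was added to each plate.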

Candida albicans [13] = test: Antifungal activity against Candida albicans ATCC 10231 after 24 hrs by broth micro dilution method; assay type: functional; method in brief: as §3
Debaryomyces hansenii [14] = test: Antifungal activity against Debaryomyces hansenii DSM 70238 after 24 hrs by broth micro dilution method; assay type: functional; method in brief: as §3
Debaryomyces hansenii [15] = test: Antifungal activity against Debaryomyces hansenii DSM 70238 at 100 ug after 72 hrs by agar disk diffusion assay; assay type: functional, organism-based; method in brief: as §4
Kluyveromyces marxianus [16] = test: Antifungal activity against Kluyveromyces fragilis NRRL 2415 after 24 hrs by broth micro dilution method; assay type: functional; method in brief: as §3
[17] = system: Hanseniaspora guilliermondii; test: Antifungal activity against Hanseniaspora guilliermondii DSM 3432 at 100 ug after 72 hrs by agar disk diffusion assay; assay type: functional, organism-based; method in brief: as §4
Rhodotorula mucilaginosa [18] = test: Antifungal activity against Rhodotorula rubra DSM 70403 at 100 ug after 72 hrs by agar disk diffusion assay; assay type: functional, organism-based; method in brief: as §4
Staphylococcus aureus [19] = test: Antibacterial activity against Staphylococcus aureus ATCC 6538 at 5 ug after 24 hrs by agar disk diffusion assay; assay type: functional; conditions: ATCC 6538, 24 h, read-out: IZ; method in brief: as §2
Escherichia coli [20] = test: Antibacterial activity against Escherichia coli ATCC 11230 at 5 ug after 24 hrs by agar disk diffusion assay; assay type: functional; conditions: ATCC 11230, 24 h, read-out: IZ; method in brief: as §1
Micrococcus luteus [21] = test: Antibacterial activity against Micrococcus luteus La 2971 at 5 ug after 24 hrs by agar disk diffusion assay; assay type: functional; conditions: La 2971, 24 h, read-out: IZ; method in brief: as §1
Bacillus cereus [22] = test: Antibacterial activity against Bacillus cereus ATCC 7064 at 5 ug after 24 hrs by agar disk diffusion assay; assay type: functional; conditions: ATCC 7064, 24 h, read-out: IZ; method in brief: as §1
Proteus vulgaris [23] = test: Antibacterial activity against Proteus vulgaris ATCC 8427 at 5 ug after 24 hrs by agar disk diffusion assay; assay type: functional; conditions: ATCC 8427, 24 h, read-out: IZ; method in brief: as §1
[24] = system: Mycolicibacterium smegmatis; test: Antibacterial activity against Mycobacterium smegmatis CCM 2067 at 5 ug after 24 hrs by agar disk diffusion assay; assay type: functional; conditions: CCM 2067, 24 h, read-out: IZ; method in brief: as §1
Listeria monocytogenes [25] = test: Antibacterial activity against Listeria monocytogenes ATCC 15313 at 5 ug after 24 hrs by agar disk diffusion assay; assay type: functional; conditions: ATCC 15313, 24 h, read-out: IZ; method in brief: as §1
Pseudomonas aeruginosa [26] = test: Antibacterial activity against Pseudomonas aeruginosa ATCC 27853 at 5 ug after 24 hrs by agar disk diffusion assay; assay type: functional; conditions: ATCC 27853, 24 h, read-out: IZ; method in brief: as §1
Klebsiella pneumoniae [27] = test: Antibacterial activity against Klebsiella pneumoniae UC57 at 5 ug after 24 hrs by agar disk diffusion assay; assay type: functional; conditions: UC57, 24 h, read-out: IZ; method in brief: as §1
Debaryomyces hansenii [28] = test: Antifungal activity against Debaryomyces hansenii DSM 70238 at 20 ug after 72 hrs by agar disk diffusion assay; assay type: functional; conditions: DSM 70238, 72 h, read-out: IZ; method in brief: as §4
Candida albicans [29] = test: Antifungal activity against Candida albicans ATCC 10231 at 20 ug after 72 hrs by agar disk diffusion assay; assay type: functional; conditions: ATCC 10231, 72 h, read-out: IZ; method in brief: as §4
[30] = system: Hanseniaspora guilliermondii; test: Antifungal activity against Hanseniaspora guilliermondii DSM 3432 at 20 ug after 72 hrs by agar disk diffusion assay; assay type: functional; conditions: DSM 3432, 72 h, read-out: IZ; method in brief: as §4
Rhodotorula mucilaginosa [31] = test: Antifungal activity against Rhodotorula rubra DSM 70403 at 20 ug after 72 hrs by agar disk diffusion assay; assay type: functional; conditions: DSM 70403, 72 h, read-out: IZ; method in brief: as §4
Kluyveromyces marxianus [32] = test: Antifungal activity against Kluyveromyces fragilis NRRL 2415 at 20 ug after 72 hrs by agar disk diffusion assay; assay type: functional; conditions: NRRL 2415, 72 h, read-out: IZ; method in brief: as §4

CN[C@H](CC(C)C)C(=O)N[C@H]1C(=O)N[C@@H](CC(N)=O)C(=O)N[C@H]2C(=O)N[C@H]3C(=O)N[C@H](C(=O)N[C@H](C(=O)O)c4cc(O)cc(O)c4-c4cc3ccc4O)[C@H](O)c3ccc(c(Cl)c3)Oc3cc2cc(c3O[C@@H]2O[C@H](CO)[C@@H](O)[C@H](O)[C@H]2O[C@H]2C[C@](C)(N)[C@H](O)[C@H](C)O2)Oc2ccc(cc2Cl)[C@H]1O [VANCOMYCIN]
zone of inhibition at 30 µg/disc (Micrococcus luteus [1]): 20 mm | zone of inhibition at 30 µg/disc (Pseudomonas aeruginosa [2]): 34 mm | zone of inhibition at 30 µg/disc (Listeria monocytogenes [3]): 26 mm | zone of inhibition at 30 µg/disc (Escherichia coli [4]): 22 mm | zone of inhibition at 30 µg/disc (Klebsiella pneumoniae [5]): 22 mm | zone of inhibition at 30 µg/disc [6]: 20 mm | zone of inhibition at 30 µg/disc (Staphylococcus aureus [7]): 13 mm | zone of inhibition at 30 µg/disc (Bacillus cereus [8]): 10 mm | zone of inhibition at 30 µg/disc (Proteus vulgaris [9]): 18 mm

NYSTATIN
MIC [10]: 3.12 µg/mL | MIC (Rhodotorula mucilaginosa [11]): 6.25 µg/mL | inhibition zone (IZ) (Kluyveromyces marxianus [12]): 20 mm | MIC (Candida albicans [13]): 3.12 µg/mL | MIC (Debaryomyces hansenii [14]): 12.5 µg/mL | inhibition zone (IZ) (Debaryomyces hansenii [15]): 16 mm | MIC (Kluyveromyces marxianus [16]): 6.25 µg/mL | inhibition zone (IZ) [17]: 21 mm | inhibition zone (IZ) (Rhodotorula mucilaginosa [18]): 18 mm

CC1COc2c(N3CCN(C)CC3)c(F)cc3c(=O)c(C(=O)O)cn1c23 (stereo unspecified) [OFLOXACIN]
zone of inhibition at 5 µg/disc (Staphylococcus aureus [19]): 24 mm | zone of inhibition at 5 µg/disc (Escherichia coli [20]): 30 mm | zone of inhibition at 5 µg/disc (Micrococcus luteus [21]): 28 mm | zone of inhibition at 5 µg/disc (Bacillus cereus [22]): 44 mm | zone of inhibition at 5 µg/disc (Proteus vulgaris [23]): 30 mm | zone of inhibition at 5 µg/disc [24]: 32 mm | zone of inhibition at 5 µg/disc (Listeria monocytogenes [25]): 30 mm | zone of inhibition at 5 µg/disc (Pseudomonas aeruginosa [26]): 28 mm | zone of inhibition at 5 µg/disc (Klebsiella pneumoniae [27]): 28 mm

CO/N=C(\C(=O)N[C@@H]1C(=O)N2C(C(=O)O)=C(COC(C)=O)CS[C@H]12)c1csc(N)n1 [CEFOTAXIME]
zone of inhibition at 30 µg/disc (Micrococcus luteus [1]): 18 mm | zone of inhibition at 30 µg/disc (Pseudomonas aeruginosa [2]): 32 mm | zone of inhibition at 30 µg/disc (Listeria monocytogenes [3]): 16 mm | zone of inhibition at 30 µg/disc (Escherichia coli [4]): 10 mm | zone of inhibition at 30 µg/disc (Klebsiella pneumoniae [5]): 13 mm | zone of inhibition at 30 µg/disc [6]: 11 mm | zone of inhibition at 30 µg/disc (Staphylococcus aureus [7]): 12 mm | zone of inhibition at 30 µg/disc (Bacillus cereus [8]): 54 mm | zone of inhibition at 30 µg/disc (Proteus vulgaris [9]): 14 mm

CC(=O)N1CCN(c2ccc(OCC3COC(Cn4ccnc4)(c4ccc(Cl)cc4Cl)O3)cc2)CC1 (stereo unspecified) [KETOCONAZOLE]
zone of inhibition at 20 µg/disc (Debaryomyces hansenii [28]): 14 mm | zone of inhibition at 20 µg/disc (Candida albicans [29]): 22 mm | zone of inhibition at 20 µg/disc [30]: 24 mm | zone of inhibition at 20 µg/disc (Rhodotorula mucilaginosa [31]): 16 mm | zone of inhibition at 20 µg/disc (Kluyveromyces marxianus [32]): 21 mm
